Measured values reported in ChEMBL document CHEMBL4043073, “Boronic Acid Modifications Enhance the Anti-Influenza A Virus Activities of Novel Quindoline Derivatives” (J Med Chem, 2017).
Calls of active or inactive are those of the source. The calls are words filed in the database; no cut-off is given here.

What was measured:
NCI-H1299 = assay: Cytotoxicity against human H1299 cells at 20 uM after 48 hrs by resazurin based fluorescence method; assay type: cell-based; conditions: nci-h1299, 48 h
In short: (§1)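 Confluent MDCK, A549 or H1299 cells exposed in triplicate to compound for 48 h at 37 °C (A549/H1299 at 20 μM). Resazurin added to 0.2 mg/mL final for 16 h. Fluorescence read at ex 544 / em 595 nm; viability as % of untreated.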

Influenza A virus [1] = assay: Antiviral activity against Influenza A virus (A/Puerto Rico/8/34(H1N1)) infected in MDCK cells assessed as reduction in virus titer at 10 uM preincubated with virus for 1 hr followed by viral infection measured after 24 hrs by crystal violet staining based plaque assay; assay type: functional, cell-based; conditions: A/Puerto Rico/8/1934(H1N1)
In short: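 PR8 (MOI 1.0) preincubated with compound (2.5–10 μM) 1 h at 37 °C, then used to infect MDCK cells. After adsorption, medium with the same compound concentration was added. At 24 h p.i. supernatant virus titer was measured by plaque assay; n = 3.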

Vero [2] = assay: (§2) Inhibition of Influenza A virus (A/Puerto Rico/8/34(H1N1)) hemagglutinin expressed in African green monkey Vero cells assessed as reduction in acid-induced syncytium formation treated at pH 5 for 10 mins measured after 2 hrs by Hema3Stat Pak-staining based microscopic analysis; assay type: cell-based; conditions: Influenza A virus (A/Puerto Rico/8/1934(H1N1))
In short: (§3)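 Vero cells transfected with PR8 HA plasmid. At 16 h HA was cleaved with 5 μg/mL TPCK-trypsin for 15 min at 37 °C. Cells were preincubated with compound 15 min at 37 °C, then held at pH 5.0 with compound for 10 min at 37 °C. After rinsing, cells were kept 2 h in 10% FBS medium, stained with Hema3Stat Pak and examined for syncytia by microscopy.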

[3] = Drug uptake in human A549 cells at 20 uM after 4 hrs by DAPI staining based confocal microscopic analysis; assay type: ADME, cell-based; conditions: a549, 4 h
In short: (§4)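 A549 cells incubated with 20 μM compound 4 h at 37 °C, then fixed and DAPI-stained. Compound intrinsic fluorescence located by confocal microscopy.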

Canis lupus familiaris [4] = organism: Canis lupus familiaris; assay: (§5) Inhibition of NFkappaB activation-mediated viral RNA synthesis in MDCK cells infected with Influenza A virus (A/Puerto Rico/8/34(H1N1)) assessed as NF-kB phosphorylation level at 5 uM preincubated with virus for 1 hr followed by viral infection measured after 4 hrs by Western blot method relative to control (reference value: 1.8); assay type: cell-based
In short: (§6)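 PR8 (MOI 1.0) pretreated with compound 1 h at 37 °C, then MDCK cells were kept in infecting medium with 5 or 10 μM for 4 h; ribavirin 50 μg/mL as comparator. Lysates were immunoblotted for phospho-ERK1/2, p38, NF-κB or Akt, with β-actin/GAPDH loading controls and AP/NBT-BCIP detection. Densitometry was normalised to uninfected cells (= 1.0); n = 3.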

Influenza A virus [5] = assay: Antiviral activity against Influenza A virus (A/Puerto Rico/8/34(H1N1)) infected in MDCK cells assessed as virus yeild reduction preincubated with virus at 37 degreeC for 1 hr followed by viral infection for 1 hr measured after 3 days by crystal violet staining based plaque assay; assay type: functional, cell-based; conditions: A/Puerto Rico/8/1934(H1N1)
In short: (§7)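 Plaque reduction: about 50–100 PFU/well of PR8, Cal09 or Minnesota preincubated with compound (0–10 μM) 1 h at 37 °C. Mixture then adsorbed to MDCK monolayers 1 h at 4 °C. Overlay was DMEM with 1.5% agarose, DEAE-dextran and 1 μg/mL TPCK-trypsin for 3 days at 37 °C. Glutaraldehyde fix, crystal violet stain, plaque count; IC50 derived; n = 4.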

Influenza A virus [6] = assay: Antiviral activity against Influenza A virus (A/Puerto Rico/8/34(H1N1)) infected in MDCK cells assessed as virus yeild reduction at 10 uM preincubated with cells for 1 hr followed by viral infection for 1 hr measured at 24 hrs post infection by crystal violet staining based plaque assay; assay type: functional, cell-based; conditions: A/Puerto Rico/8/1934(H1N1)
In short: (§8)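 Time-of-addition on MDCK cells, PR8 MOI 1.0, 10 μM compound. Three arms: cells pretreated before infection; compound present during adsorption 1 h at 4 °C; or compound added after removal of unadsorbed virus. Virus yield at 24 h p.i. by plaque assay; n = 3.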

Influenza A virus [7] = assay: Antiviral activity against Influenza A virus (A/Puerto Rico/8/34(H1N1)) infected in A549 cells assessed as reduction in localization of viral NP protein in nucleus at 10 uM preincubated with virus at 37 degC for 1 hr followed by viral adsorption at 4 degC for 1 hr and subsequent infection in A549 cells measured at 2 to 4 hrs post infection by FITC-staining based immunofluorescence microscopic method; assay type: functional, cell-based; conditions: A/Puerto Rico/8/1934(H1N1)
In short: (§9)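 PR8 (MOI 1.0) pretreated with 10 μM compound 1 h at 37 °C, adsorbed 1 h at 4 °C, then A549 cells were kept in infecting medium with 10 μM compound. Fixed with 4% paraformaldehyde at 2 or 4 h p.i., permeabilised with Triton X-100 and blocked. Anti-NP plus FITC secondary, confocal imaging; nuclear NP intensity per unit area quantified (n = 30 images).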

[8] = Drug uptake in human A549 cell cytoplasm at 20 uM after 4 hrs by DAPI staining based confocal microscopic analysis; assay type: ADME; conditions: a549, 4 h; in short: as §4
Vero [9] = assay: as §2, with “preincubated at pH 7 for 15 mins followed by incubation” for “treated”; assay type: cell-based; conditions: Influenza A virus (A/Puerto Rico/8/1934(H1N1)); in short: as §3
Influenza A virus [10] = assay: Antiviral activity against Influenza A virus (A/Puerto Rico/8/34(H1N1)) infected in MDCK cells assessed as virus yeild reduction at 10 uM treated during viral adsorption for 1 hr measured at 24 hrs post infection by crystal violet staining based plaque assay; assay type: functional, cell-based; conditions: A/Puerto Rico/8/1934(H1N1); in short: as §8
[11] = test system: Influenza A virus (A/Puerto Rico/8/1934(H1N1)); assay: Inhibition of Influenza A virus (A/Puerto Rico/8/34(H1N1)) neuraminidase using MUNANA as substrate preincubated for 30 mins followed by substrate addition measured after 30 mins by fluorescence assay relative to control
In short: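 Inactivated PR8 virus supernatant mixed with compound (10 μM) in 33 mM MES […], 4 mM CaCl2 for 30 min at 37 °C. MUNANA (20 μM) was added for 30 min at 37 °C and the reaction stopped with glycine/ethanol pH 10.7. Fluorescence read at ex 360 / em 440 nm; zanamivir 10 μM as reference; n = 3.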

Influenza A virus [12] = assay: Antiviral activity against Influenza A virus (A/swine/Minnesota/02719/2009(H3N2)) infected in MDCK cells assessed as virus yeild reduction preincubated with virus at 37 degC for 1 hr followed by viral infection for 1 hr measured after 3 days by crystal violet staining based plaque assay; assay type: functional, cell-based; in short: as §7
Influenza A virus [13] = assay: Antiviral activity against Influenza A virus (A/Puerto Rico/8/34(H1N1)) infected in A549 cells assessed as reduction in nuclear import of viral RNP by measuring colocalization with viral NP in cytoplasm at 10 uM preincubated with virus at 37 degC for 1 hr followed by viral adsorption at 4 degC for 1 hr and subsequent infection in A549 cells measured at 2 to 4 hrs post infection by confocal microscopic method; assay type: functional, cell-based; conditions: A/Puerto Rico/8/1934(H1N1); in short: as §9
Influenza A virus [14] = assay: Antiviral activity against Influenza A virus (A/Puerto Rico/8/34(H1N1)) infected in Kunming mouse assessed as survival rate at 10 mg/kg/day, po qd for 7 days measured on day 14 post infection (reference value: 30%); assay type: functional; conditions: A/Puerto Rico/8/1934(H1N1)
Canis lupus familiaris [15] = organism: Canis lupus familiaris; assay: as §5, with “endocytosis” for “RNA synthesis”, “Akt” for “NF-kB”, “1.4)” for “1.8)”; assay type: cell-based; in short: as §6
A549 = assay: Cytotoxicity against human A549 cells at 20 uM after 48 hrs by resazurin based fluorescence method; assay type: cell-based; conditions: a549, 48 h; in short: as §1

In the case of `O=C(Nc1ccccc1Nc1c2ccccc2nc2c1[nH]c1ccccc12)c1cccc(B(O)O)c1`, the Activity (NCI-H1299) is reported as “Non-Toxic”, the IC50 (Influenza A virus [1]) is reported as 2500 nM and the inhibition (Vero [2]) is reported as “inactive”. The Drug uptake [3] was “Active”, the fold change (FC) (Canis lupus familiaris [4]) was 0.9 and the IC50 (Influenza A virus [5]) was 3200 nM. The Activity (Influenza A virus [6]) was “inactive”, the Activity (Influenza A virus [7]) was “Active” and the Drug uptake [8] was “Active”. The inhibition (Vero [9]) was “inactive”, the Activity (Influenza A virus [10]) was “Active” and the inhibition [11] was 72%. The IC50 (Influenza A virus [12]) was 2300 nM, the Activity (Influenza A virus [13]) was “Active” and the survival at 10 mg/kg/day (Influenza A virus [14]) was 90%. For the same molecule, the fold change (FC) (Canis lupus familiaris [15]) was 1.2 and the Activity (A549) was “Non-Toxic”.
